In ChEMBL document CHEMBL1150199, “Preparation, characterization, and antiviral activity of microbial metabolites of stemodin” (J Nat Prod, 1991):
≈ marks a conversion by molar mass, not a printed value. Calls of active or inactive are those of the source. The rule behind the calls is not given here.

Columns and labels:
[1] = Cytotoxicity against african green monkey Vero cells after 66 hrs; assay type: cell-based; details: chlorocebus sabaeus
Outline: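 Confluent Vero monolayers in DMEM with 10% calf serum received triplicate serial dilutions of DMSO-dissolved samples at 1–100 µg/ml, with higher levels where needed. The cytotoxic concentration is reported as CD50.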

Human alphaherpesvirus 1 [2] = experiment: Antiviral activity against HSV1 in african green monkey Vero cells assessed as reduction in number of plaques after 66 hrs; assay type: functional, organism-based
Outline: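 Confluent Vero monolayers were seeded at 2 × 10^4 cells/well in DMEM with 10% calf serum. Samples were dissolved in DMSO, diluted in medium and added in triplicate at 100, 50, 20, 10, 5, 2 and 1 µg/ml, with 30 PFU HS-1 per well. Wells were incubated 66 h at 37° under ~15% CO2, then formaldehyde-fixed, crystal violet-stained and scored visually. The value is the lowest concentration giving the stated % plaque reduction.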

Human alphaherpesvirus 1 [3] = experiment: Antiviral activity against HSV1 in african green monkey Vero cells assessed as reduction in number of plaques at 0.1 mg/ml after 66 hrs; assay type: functional; parameters: scale not given: the % may be the effect or the level left
Outline: (§1)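 Vero cells seeded at 2 × 10^4 per 200 µl well in DMEM with 10% calf serum, grown to confluence at 37° under ~15% CO2. Medium replaced with compound dilutions in triplicate, each well inoculated with 30 PFU HSV-1. Incubated 66 h, then formaldehyde-fixed and crystal violet-stained. Plaque reduction was scored visually.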

Human alphaherpesvirus 1 [4] = experiment: Antiviral activity against HSV1 in african green monkey Vero cells assessed as reduction in number of plaques at 0.005 mg/ml after 66 hrs; assay type: functional; parameters: scale not given: the % may be the effect or the level left; outline: as §1

Row | Compound | CC50 at 66 h [1] [µg/mL] | Activity (Human alphaherpesvirus 1 [2]) | Activity (Human alphaherpesvirus 1 [3]) [%] | Activity (Human alphaherpesvirus 1 [4]) [%]
1 | CC1(C)C[C@H](O)C[C@@]2(C)[C@H]1C[C@H](O)[C@H]1C[C@H]3C[C@]12CC[C@]3(C)O | 70 (≈ 217 µM) | inactive | – | –
2 | C[C@]1(CO)C[C@H](O)C[C@@]2(C)[C@H]1CC[C@H]1C[C@H]3C[C@]12CC[C@@]3(O)CO | > 399 | – | – | –
3 | CC1(C)C[C@H](O)C[C@@]2(C)[C@H]1CC[C@H]1C[C@H]3C[C@]12CC[C@]3(C)O [STEMODIN] | 40 (≈ 131 µM) | – | – | –
4 | C[C@@]1(CO)C[C@H](O)C[C@@]2(C)[C@H]1CC[C@@]1(O)C[C@H]3C[C@]12CC[C@]3(C)O | 660 (≈ 1950 µM) | inactive | – | –
5 | CC1(C)C[C@H](O)C[C@@]2(C)[C@H]1C[C@@H](O)[C@H]1C[C@H]3C[C@]12CC[C@]3(C)O | 200 (≈ 620 µM) | – | 33 | –
6 | C[C@@]1(CO)[C@H](O)CC[C@@]2(C)[C@H]1CC[C@H]1C[C@@H]3C[C@@]12CC[C@]3(O)CO [APHIDICOLIN] | 200 (≈ 591 µM) | – | – | 100
7 | C[C@@]1(CO)C[C@H](O)C[C@@]2(C)[C@H]1CC[C@H]1C[C@H]3C[C@]12CC[C@]3(C)O | 200 (≈ 620 µM) | – | 67 | –
8 | CC1(C)C[C@H](O)C[C@@]2(C)[C@H]1CC[C@H]1C[C@@]3(O)C[C@]12CC[C@]3(C)O | 150 (≈ 465 µM) | – | 27 | –
9 | CC1(C)C[C@H](O)C[C@@]2(C)[C@H]1CC[C@@]1(O)C[C@H]3C[C@]12CC[C@]3(C)O | 300 (≈ 930 µM) | – | 93 | –
10 | C[C@@]1(CO)C[C@H](O)C[C@@]2(C)[C@H]1CC[C@H]1C[C@H]3[C@H](O)[C@]12CC[C@]3(C)O | 70 (≈ 207 µM) | inactive | – | –
11 | CC1(C)C[C@H](O)C[C@@]2(C)[C@H]1C[C@H](O)[C@@]1(O)C[C@H]3C[C@@]21CC[C@]3(C)O | 40 (≈ 118 µM) | inactive | – | –
12 | C[C@]1(CO)C[C@H](O)C[C@@]2(C)[C@H]1CC[C@H]1C[C@H]3C[C@]12CC[C@]3(C)O | > 399 | – | – | –
